The target in test [1] is Cannabinoid receptor 1 (Homo sapiens, UniProt P21554). Put plainly: Displacement of [3H]CP-55940 from human CB1 receptor expressed in HEK293 cells. The test is classed as cell-based. The essentials: (§1)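 Membranes (50 µg) from HEK-293 cells stably expressing human CB1 (DMEM, 10% FBS) or CHO cells stably expressing human CB2 (DMEM, 10% FCS). Incubated with 0.5 nM [3H]CP55,940 and test compound (1 nM–10 µM) in buffer with BSA 5 mg/mL, 1 h at 30 °C. Filtration, scintillation counting. Ki from displacement data; three experiments in triplicate.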
Chain of Cannabinoid receptor 1 (P21554 whole entry): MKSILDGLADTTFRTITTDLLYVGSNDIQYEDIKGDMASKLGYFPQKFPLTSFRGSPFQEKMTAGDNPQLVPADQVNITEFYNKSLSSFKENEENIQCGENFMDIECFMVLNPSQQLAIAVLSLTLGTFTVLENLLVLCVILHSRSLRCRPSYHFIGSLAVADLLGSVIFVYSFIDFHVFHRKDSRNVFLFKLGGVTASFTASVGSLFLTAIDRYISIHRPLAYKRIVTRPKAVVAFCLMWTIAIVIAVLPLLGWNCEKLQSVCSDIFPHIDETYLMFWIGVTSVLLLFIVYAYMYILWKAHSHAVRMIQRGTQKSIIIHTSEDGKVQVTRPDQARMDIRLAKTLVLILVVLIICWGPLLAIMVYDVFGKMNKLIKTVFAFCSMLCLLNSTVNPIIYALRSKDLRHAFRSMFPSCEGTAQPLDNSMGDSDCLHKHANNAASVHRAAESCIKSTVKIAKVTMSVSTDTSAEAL

The test system of test [2] is Mus musculus. Put plainly: Hypothermic activity in iv dosed mouse assessed as change in rectal temperature after 4 mins. The class given is functional. The essentials:
(§2)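 A separate group of mice had rectal temperature taken by thermistor probe inserted 25 mm, before and 4 min after iv dosing in ethanol:emulphor:saline 1:1:18. Change is the pre minus post difference. ED50 from regression against log dose, in µmol/kg; otherwise maximal change given with its dose. Maximum dose 30 mg/kg.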

In test [3] the test system is Mus musculus. Put plainly: Antinociceptive activity in iv dosed mouse by tail filck test. The class given is functional. Put shortly: (§3)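 Mouse tail flick to radiant heat from bright light, 10-s cutoff. Baseline latency taken, then iv tail-vein dosing in ethanol:emulphor:saline 1:1:18, 0.1 mL/10 g. Retested 4 min later. Result expressed as %MPE, 6 mice/dose. ED50 from least-squares linear regression against log dose, in µmol/kg. Doses above 30 mg/kg not given.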

In test [4] the target is Cannabinoid receptor 2 (Homo sapiens, UniProt P34972). Put plainly: Displacement of [3H]CP-55940 from human CB2 receptor expressed in CHO cells. The test is classed as cell-based. The essentials: as §1
Chain of Cannabinoid receptor 2 (P34972 whole entry): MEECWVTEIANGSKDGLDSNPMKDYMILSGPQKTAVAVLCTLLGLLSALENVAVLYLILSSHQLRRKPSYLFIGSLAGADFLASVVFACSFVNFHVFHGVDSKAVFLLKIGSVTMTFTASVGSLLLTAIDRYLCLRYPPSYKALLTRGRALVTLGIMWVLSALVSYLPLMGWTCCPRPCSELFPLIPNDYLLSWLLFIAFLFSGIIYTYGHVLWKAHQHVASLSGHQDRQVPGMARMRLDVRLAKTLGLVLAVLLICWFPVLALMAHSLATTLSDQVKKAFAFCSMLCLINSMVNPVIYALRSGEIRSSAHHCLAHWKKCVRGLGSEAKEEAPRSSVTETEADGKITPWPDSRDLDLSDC
Background: In a radioligand displacement assay an active substance lowers the binding of a labelled ligand.

In test [5] the test system is Mus musculus. Put plainly: Induction of ring immobility in iv dosed mouse. The class given is functional. Put shortly: (§4)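 Right after the temperature reading, iv-dosed mice (ethanol:emulphor:saline 1:1:18) were placed on a 5.5-cm ring set 16 cm high. Time spent motionless over 5 min was recorded. ED50 from regression against log dose, in µmol/kg; otherwise maximal effect given with its dose. Maximum dose 30 mg/kg.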

The test system of test [6] is Mus musculus. Kind of test: Suppression of spontaneous activity in iv dosed mouse. The class given is functional. The essentials: (§5)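 Mice dosed iv in ethanol:emulphor:saline 1:1:18. After the 4-min tail-flick retest, each mouse spent 10 min in a photocell cage where beam interruptions were counted. Activity expressed as % of vehicle group, 6 mice/dose. ED50 from regression against log dose, in µmol/kg. Maximum dose 30 mg/kg.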

Test [7] relates to Mus musculus. Kind of test: Induction of ring immobility in mouse at 30 mg/kg, iv. The class given is functional. Put shortly: as §4
Test [8] deals with Mus musculus. Put plainly: Antinociceptive activity in mouse at 30 mg/kg, iv by tail filck test. The class given is functional. The essentials:
as §3

Test [9] relates to Mus musculus. Put plainly: Hypothermic activity in mouse assessed as change in rectal temperature at 30 mg/kg, iv after 4 mins. The class given is functional. Put shortly: as §2
For test [10], the system named is Mus musculus. Kind of test: Suppression of spontaneous activity in mouse at 30 mg/kg, iv. The class given is functional. Put shortly: as §5

Results on seven compounds are retold here after ChEMBL document CHEMBL1140469, “Novel, potent THC/anandamide (hybrid) analogs” (Bioorg Med Chem, 2007).

What is called Ki is the dissociation constant of the complex between target and ligand, obtained from inhibition or displacement. Read a low Ki as a stronger hold on the target. One may read the ED50 as the dose at which the effect has come halfway, by size or by number of responders.

Consider `C[C@H](CO)NC(=O)CCC/C=C\C/C=C\CCOc1cccc(C(C)(C)CCCCN=[N+]=[N-])c1`, for which the Ki in test [1] is 0.00274 µM; in test [4], 0.00252 µM. Also, the ED50 in [2] is 1.95 µmol/kg; in test [3] it was 0.2 µmol/kg; in [5], 0.3 µmol/kg; in test [6] it was 0.2 µmol/kg.

Regarding `CCCCCCC(C)(C)c1cccc(OCC/C=C\C/C=C\C/C=C\CCCC(=O)N[C@H](C)CO)c1`, the Activity in test [7] is 22%; in [8], 61%; in test [9], -0.9 °C; in test [10], 55%. In addition, the results for the Ki in test [1] and in test [4] were 0.131 µM and 0.189 µM, respectively.

On to `CCCCCCC(C)(C)c1cccc(OCC/C=C\C/C=C\CCCC(=O)N[C@H](C)CO)c1`, for which the Ki in test [1] was 0.00855 µM; in test [4] it was 0.0215 µM. The ED50 was 7.8 µmol/kg in test [2], 8.45 µmol/kg in test [3], 9.66 µmol/kg in test [5] and 3.73 µmol/kg in test [6].

For `C[C@H](CO)NC(=O)CCC/C=C\C/C=C\CCOc1cccc(C(C)(C)CCCCBr)c1`, the Ki in test [1] was determined as 0.00887 µM; in test [4], 0.00746 µM. Moreover, the ED50 is 2.1 µmol/kg in test [2], 0.8 µmol/kg in test [3], 1.4 µmol/kg in test [5] and 0.7 µmol/kg in test [6].

As for `CCCCCCC(C)(C)c1ccc(OCC/C=C\C/C=C\CCCC(=O)N[C@H](C)CO)cc1`, the Activity in test [7] is 13.4%; in test [8], 30.7%; in test [9] it was -0.5 °C; in test [10], 44.9%. For the same compound, the Ki is 0.195 µM in test [1] and 0.0782 µM in test [4].

On to `C[C@H](CO)NC(=O)CCC/C=C\C/C=C\CCOc1cccc(C(C)(C)CCCCO)c1`, for which the Ki was determined as 0.079 µM in test [1] and 0.0109 µM in test [4]. Further, the ED50 in test [2] amounted to 2.8 µmol/kg; in test [3], 0.6 µmol/kg; in test [5] it was 0.7 µmol/kg; in test [6], 1.1 µmol/kg.

For `CCCCCCC(C)(C)c1ccccc1/C=C\C/C=C\C/C=C\CCCC(=O)N[C@H](C)CO`, the results for the Ki in [1] and in test [4] were 0.0863 µM and 0.257 µM, respectively. The values for the Activity in test [8] and in test [9] were 50% and -0.87 °C, respectively. In addition, the figures for the ED50 in test [5] and in [6] were 27.7 µmol/kg and 25.7 µmol/kg, respectively.
